{
  "source": "ChEMBL document CHEMBL1671763",
  "about": "“Nasal carriage of methicillin-resistant and methicillin-sensitive strains of Staphylococcus sciuri in the Indonesian population” (2010)",
  "assay_type_in_all_cases": "functional",
  "key": {"Mammaliicoccus sciuri [1]": {"tested_on": "Mammaliicoccus sciuri", "assay": "Antimicrobial activity against mecA-deficient Staphylococcus sciuri assessed as resistant isolates", "how_it_was_run": "(§1)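 Nasal S. sciuri isolates from the Indonesian population, grouped by presence of the S. aureus mecA and S. sciuri mecA genes. Susceptibility to the additional antibiotics was tested on the automated Vitek 2 system (AST-P549 card), and the number of resistant isolates in each group was counted.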"}, "Mammaliicoccus sciuri [2]": {"tested_on": "Mammaliicoccus sciuri", "assay": "Antimicrobial activity against mecA-positive Staphylococcus sciuri assessed as resistant isolates", "how_it_was_run": "as §1"}, "Mammaliicoccus sciuri [3]": {"tested_on": "Mammaliicoccus sciuri", "assay": "Antimicrobial activity against mecA-deficient Staphylococcus sciuri harboring staphylococcus aureus mecA gene assessed as resistant isolates", "how_it_was_run": "as §1"}, "Mammaliicoccus sciuri [4]": {"tested_on": "Mammaliicoccus sciuri", "assay": "Antimicrobial activity against mecA-positive Staphylococcus sciuri harboring staphylococcus aureus mecA gene assessed as resistant isolates", "how_it_was_run": "as §1"}},
  "data": [
    {"compound": "CC[C@H]1OC(=O)[C@H](C)[C@@H](O[C@H]2C[C@@](C)(OC)[C@@H](O)[C@H](C)O2)[C@H](C)[C@@H](O[C@@H]2O[C@H](C)C[C@H](N(C)C)[C@H]2O)[C@](C)(O)C[C@@H](C)C(=O)[C@H](C)[C@@H](O)[C@]1(C)O", "note": "[ERYTHROMYCIN]", "values": [
      {"measurement": "Activity", "setting": "Mammaliicoccus sciuri [1]", "value": 0, "unit": "%"},
      {"measurement": "Activity", "setting": "Mammaliicoccus sciuri [2]", "value": 0, "unit": "%"},
      {"measurement": "Activity", "setting": "Mammaliicoccus sciuri [3]", "value": 33.3, "unit": "%"},
      {"measurement": "Activity", "setting": "Mammaliicoccus sciuri [4]", "value": 23.1, "unit": "%"}
    ]},
    {"compound": "CN[C@H](CC(C)C)C(=O)N[C@H]1C(=O)N[C@@H](CC(N)=O)C(=O)N[C@H]2C(=O)N[C@H]3C(=O)N[C@H](C(=O)N[C@H](C(=O)O)c4cc(O)cc(O)c4-c4cc3ccc4O)[C@H](O)c3ccc(c(Cl)c3)Oc3cc2cc(c3O[C@@H]2O[C@H](CO)[C@@H](O)[C@H](O)[C@H]2O[C@H]2C[C@](C)(N)[C@H](O)[C@H](C)O2)Oc2ccc(cc2Cl)[C@H]1O", "note": "[VANCOMYCIN]", "values": [
      {"measurement": "Activity", "setting": "Mammaliicoccus sciuri [1]", "value": 0, "unit": "%"},
      {"measurement": "Activity", "setting": "Mammaliicoccus sciuri [2]", "value": 0, "unit": "%"},
      {"measurement": "Activity", "setting": "Mammaliicoccus sciuri [3]", "value": 0, "unit": "%"},
      {"measurement": "Activity", "setting": "Mammaliicoccus sciuri [4]", "value": 0, "unit": "%"}
    ]},
    {"compound": "GENTAMICIN", "values": [
      {"measurement": "Activity", "setting": "Mammaliicoccus sciuri [1]", "value": 0, "unit": "%"},
      {"measurement": "Activity", "setting": "Mammaliicoccus sciuri [2]", "value": 0, "unit": "%"},
      {"measurement": "Activity", "setting": "Mammaliicoccus sciuri [3]", "value": 55.5, "unit": "%"},
      {"measurement": "Activity", "setting": "Mammaliicoccus sciuri [4]", "value": 38.5, "unit": "%"}
    ]},
    {"compound": "CC(=O)O[C@H]1C[C@@]2(C)[C@@H](C[C@@H](O)[C@H]3[C@@]4(C)CC[C@@H](O)[C@@H](C)[C@@H]4CC[C@@]32C)/C1=C(\\CCC=C(C)C)C(=O)O", "note": "[FUSIDIC ACID]", "values": [
      {"measurement": "Activity", "setting": "Mammaliicoccus sciuri [1]", "value": 55.6, "unit": "%"},
      {"measurement": "Activity", "setting": "Mammaliicoccus sciuri [2]", "value": 60, "unit": "%"},
      {"measurement": "Activity", "setting": "Mammaliicoccus sciuri [3]", "value": 44.4, "unit": "%"},
      {"measurement": "Activity", "setting": "Mammaliicoccus sciuri [4]", "value": 69.2, "unit": "%"}
    ]},
    {"compound": "CN(C)[C@@H]1C(O)=C(C(N)=O)C(=O)[C@@]2(O)C(O)=C3C(=O)c4c(O)cccc4[C@@](C)(O)[C@H]3C[C@@H]12", "note": "[TETRACYCLINE]", "values": [
      {"measurement": "Activity", "setting": "Mammaliicoccus sciuri [1]", "value": 11.1, "unit": "%"},
      {"measurement": "Activity", "setting": "Mammaliicoccus sciuri [2]", "value": 5, "unit": "%"},
      {"measurement": "Activity", "setting": "Mammaliicoccus sciuri [3]", "value": 77.8, "unit": "%"},
      {"measurement": "Activity", "setting": "Mammaliicoccus sciuri [4]", "value": 46.2, "unit": "%"}
    ]},
    {"compound": "CO[C@H]1/C=C/O[C@@]2(C)Oc3c(C)c(O)c4c(O)c(c(/C=N/N5CCN(C)CC5)c(O)c4c3C2=O)NC(=O)/C(C)=C\\C=C\\[C@H](C)[C@H](O)[C@@H](C)[C@@H](O)[C@@H](C)[C@H](OC(C)=O)[C@@H]1C", "note": "[RIFAMPIN]", "values": [
      {"measurement": "Activity", "setting": "Mammaliicoccus sciuri [1]", "value": 0, "unit": "%"},
      {"measurement": "Activity", "setting": "Mammaliicoccus sciuri [2]", "value": 0, "unit": "%"},
      {"measurement": "Activity", "setting": "Mammaliicoccus sciuri [3]", "value": 11.1, "unit": "%"},
      {"measurement": "Activity", "setting": "Mammaliicoccus sciuri [4]", "value": 15.4, "unit": "%"}
    ]},
    {"compound": "CCn1cc(C(=O)O)c(=O)c2cc(F)c(N3CCNCC3)cc21", "note": "[NORFLOXACIN]", "values": [
      {"measurement": "Activity", "setting": "Mammaliicoccus sciuri [1]", "value": 0, "unit": "%"},
      {"measurement": "Activity", "setting": "Mammaliicoccus sciuri [2]", "value": 0, "unit": "%"},
      {"measurement": "Activity", "setting": "Mammaliicoccus sciuri [3]", "value": 66.7, "unit": "%"},
      {"measurement": "Activity", "setting": "Mammaliicoccus sciuri [4]", "value": 15.4, "unit": "%"}
    ]}
  ]
}
